From PubChem
MEKK3 PB1 HTS: raises or lowers MEK5 binding to the human MEKK3 PB1 domain. binding response (% of control), % at 10 µM. AID 1529. Q99759. bead-based flow cytometry, Alexa488-MEK5 binding to MEKK3; actives lie on both sides; 0 = blocked by unlabeled MEK5, 100 = vehicle. hit rate 1.4% among 290,000;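 active = binding response more than 3 SD above or below the average of its plate-row segment, actives on both sides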;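 also: Alexa488 bead fluorescence after subtracting the streptavidin-only scavenger bead signal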
Target sequence (Q99759 whole entry, looked up, the tested form may be a part): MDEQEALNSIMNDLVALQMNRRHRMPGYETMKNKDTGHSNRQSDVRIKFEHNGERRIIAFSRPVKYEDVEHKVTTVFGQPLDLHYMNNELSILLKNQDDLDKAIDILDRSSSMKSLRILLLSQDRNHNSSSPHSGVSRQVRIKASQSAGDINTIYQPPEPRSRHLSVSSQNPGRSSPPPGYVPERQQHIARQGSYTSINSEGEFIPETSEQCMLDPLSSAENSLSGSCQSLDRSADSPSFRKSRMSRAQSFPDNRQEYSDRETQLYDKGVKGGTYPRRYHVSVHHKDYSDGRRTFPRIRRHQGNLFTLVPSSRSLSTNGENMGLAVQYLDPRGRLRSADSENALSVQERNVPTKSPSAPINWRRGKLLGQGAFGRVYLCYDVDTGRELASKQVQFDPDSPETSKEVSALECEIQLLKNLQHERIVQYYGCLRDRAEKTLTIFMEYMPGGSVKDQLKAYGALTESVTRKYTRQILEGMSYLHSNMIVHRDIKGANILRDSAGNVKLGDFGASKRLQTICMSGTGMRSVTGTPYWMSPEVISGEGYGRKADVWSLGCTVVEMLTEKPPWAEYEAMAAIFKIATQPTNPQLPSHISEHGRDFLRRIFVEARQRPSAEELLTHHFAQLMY
MEKK2mut PB1 HTS: signal of MEK5 binding to mutant human MEKK2 PB1 domain. bead flow cytometry, Alexa488-MEK5 binding to MEKK2 mutant. percent response, % at 10 µM. hit rate 0.35% among 290,000. AID 1530; in the data active = percent response above about 24%, passing the limit was not always enough
Lipid droplet: hepatic lipid droplet formation modulation | AML12 mouse hepatocytes, oleate lipid droplets, BODIPY imaging | inhibition, % at 6.5 µM | hit rate 0.4% among 240,000 | AID 1656;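 active = lipid droplet intensity inhibited by at least 50%, with more than 500 cells counted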
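Assay system: AML12 hepatocytes (mouse); Probe or stimulus: oleic acid at 100 µM to induce lipid droplet formation; Dosing: compound at 6.5 µM only; Schedule: compound with oleate, overnight; Detection: fluorescence imaging, 20x objective, two fields per well; Measure: % inhibition of lipid droplet signal.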
MEKK2wt PB1 HTS: raises or lowers MEK5 binding to wildtype human MEKK2 PB1 domain | hit rate 1.1% among 290,000 | binding response (% of control), % at 10 µM | AID 1531 | bead flow cytometry, Alexa488-MEK5 binding to MEKK2 WT; actives lie on both sides | Q9Y2U5; in the data active = binding response below about 67% or above about 130%
MEKK2wt confirm: raises or lowers MEK5 binding to wildtype human MEKK2, retest. shares compounds with MEKK3 PB1 HTS. bead flow cytometry, Alexa488-MEK5 binding to MEKK2 WT; actives lie on both sides. binding response (% of control), % at 10 µM. hit rate 2.4% among 5,900. AID 1892; in the data active = binding response below about 16% or above about 210%; inactive = in between
MEKK2mut confirm: signal of MEK5 binding to mutant human MEKK2, retest; shares compounds with MEKK3 PB1 HTS; bead flow cytometry, Alexa488-MEK5 binding to MEKK2 mutant; percent response, % at 10 µM; hit rate 2% among 5,900; in the data active = percent response mostly above about 71%, no sharp cut-off; inactive = mostly below about 38%;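 also: higher means compound restores mutant binding toward wildtype level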
MEKK3-MEK5 inh: confirmation of inhibitors of MEK5 binding to human MEKK3; shares compounds with MEKK3 PB1 HTS; bead flow cytometry, Alexa488-MEK5 binding to MEKK3; stronger effect = lower value; binding response (% of control), % at 10 µM; hit rate 1.8% among 5,900;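 active = binding response below 72% of control, or above a set upper limit, though filed actives all read lower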
A number is an active result; – = inactive; · = no result given; ! = a repeat was not active; [ ] = another dose, or the depositor's remark. A selection: hits, their analogues and other compounds. The true share with any hit is near 2.6%.

SMILES | MEKK3 PB1 HTS | MEKK2mut PB1 HTS | Lipid droplet | MEKK2wt PB1 HTS | MEKK2wt confirm | MEKK2mut confirm | MEKK3-MEK5 inh
COc1cccc(C(=O)COc2cccc(NC(=O)c3ccco3)c2)c1 | – | – | – | – | · | · | ·
Cc1ccc(NC(=O)CSc2nnc(-c3cccs3)o2)cc1S(=O)(=O)N1CCCCC1 | 135.0 | – | – | – | – | – | –
Cc1cc2nn(-c3ccc(F)cc3)nc2cc1N | – | – | – | – | · | · | ·
CCn1nc(CC(C)C)cc1C(=O)N1CCCC(Nc2ccc(OC)cc2)C1 (configuration not stated) | – | – | – | – | · | · | ·
CCCCn1nnc(NC(=S)NC(=O)c2ccc(-c3cccc(Cl)c3Cl)o2)n1 | – | – | – | – | · | · | ·
CC(C)Cc1ccc(CN2CCC(n3nccc3NC(=O)C3CCCC3)CC2)cc1 | – | – | – | – | · | · | ·
CC(C)CCn1c(CN2CCN(C(=O)c3ccco3)CC2)nc2c1c(=O)n(C)c(=O)n2C | – | – | · | – | · | · | ·
CCN(CC)CCN(Cc1cc2cc3c(cc2[nH]c1=O)OCCO3)C(=S)NCCCN(C)C | – | – | – | 138 | – | – | –
CN1CCC/C1=C/C=C1\SC(=S)NC1=O | 151 | – | – | – | – | – | –
O=[N+]([O-])c1ccc(S(=O)(=O)Nc2nnc(C3CCCCC3)s2)cc1 | – | – | – | – | · | · | ·
COc1ccc(-n2nc3c(c2NC(=O)c2ccc(Br)o2)CS(=O)(=O)C3)cc1 | – | – | – | – | · | · | ·
CCN1CCN(/C=N/c2nc(C)cs2)CC1 | 2.0[inhibitor] | – | · | -2.0[inhibitor] | – | – | –
CCOc1ccccc1NC(=O)CNS(=O)(=O)c1ccc2nc(C)sc2c1 | – | – | – | – | · | · | ·
COC(=O)c1ccc(C)c(NC(=O)CN(c2ccccc2)S(=O)(=O)N(C)C)c1 | – | – | – | – | · | · | ·
CN(C)CCNC(=S)Nc1cccc(Cl)c1 | – | – | · | – | · | · | ·
CC(C)C[C@@H](NC(=O)C1CCC(CNC(=O)[C@@H]2CCCN2C(=O)OC(C)(C)C)CC1)C(=O)O (some centres not stated) | – | – | – | – | · | · | ·
CCOC(=O)Cc1csc(N/N=C/c2ccccc2)n1 | 154.0 | – | – | – | – | – | –
N#C/C(=C\c1ccccc1OCc1ccc(C(=O)O)cc1)c1ccccc1 | 50.0[inhibitor] | – | – | – | – | – | –
Cc1cc(NC(=O)COC(=O)C(C)Oc2ccc(Cl)cc2Cl)no1 (configuration not stated) | – | – | – | – | · | · | ·
COCCNC(=O)Cn1cc(C(=O)c2ccco2)c2ccccc21 | – | – | – | – | · | · | ·
O=C(Cc1ccc2ccccc2c1)Nc1ccccc1Br | – | – | – | – | · | · | ·
CC(=O)c1ccc(NC(=O)CSc2ccc(-c3ccc4c(c3)OCO4)nn2)cc1 | 130.0 | – | – | – | – | – | –
O=C(Nc1cccc(-c2cccc(Cl)c2)c1)C1CCN(Cc2ccc(CO)o2)CC1 | – | – | – | 153.0 | – | – | –
Cn1c(=O)c2c(nc(NCC3CCCC(CN)C3)n2Cc2ccc(Cl)cc2Cl)n(C)c1=O (configuration not stated) | – | 30.0 | – | 141.0 | – | – | –
Cc1ccsc1/C=N/NC(=O)Cn1nc(C)c([N+](=O)[O-])c1C | – | – | – | – | · | · | ·
SMILES | MEKK3 PB1 HTS | MEKK2mut PB1 HTS | Lipid droplet | MEKK2wt PB1 HTS | MEKK2wt confirm | MEKK2mut confirm | MEKK3-MEK5 inh
CN(C(=O)CSc1nnc(-c2ccccc2)c(-c2ccccc2)n1)C1CCS(=O)(=O)C1 (configuration not stated) | 137.0 | – | – | – | – | – | –
O=C(N/N=C/c1cc(Cl)cc(Cl)c1O)c1ccncc1 | – | – | – | – | · | · | ·
OCCNc1nc(Nc2cc(Cl)ccc2OC2CCCC2)nc(N2CCCC2)n1 | – | – | · | – | · | · | ·
CN(C)CCCN1C(=O)C(O)=C(C(=O)c2cccs2)C1c1cccc([N+](=O)[O-])c1 (configuration not stated) | 2.0[inhibitor] | – | – | 1.0[inhibitor] | – | – | –
CS(=O)(=O)c1ccc2nc(NC(=O)CN3C(=O)C4CC=CCC4C3=O)sc2c1 (configuration not stated) | 138.0 | – | – | – | – | – | –
CSc1ccc(CN2C(=O)NC3(CCCCCCC3)C2=O)cc1 | – | – | – | – | · | · | ·
N#CCc1nc2n(n1)Cc1ccccc1-2 | 124.0 | · | · | 136.0 | – | – | –
CCOc1ccc(NC(=O)c2ccc(NC(=O)c3cn4c5c(c(N6CCN(C)CC6)c(F)cc5c3=O)OCC4C)cc2)cc1 (configuration not stated) | 45.0[inhibitor] | – | – | – | – | – | –
CCC[C@H](CN[C@@H](CNC)[C@H](C)CC)NCCc1cc(C(F)(F)F)cc(C(F)(F)F)c1 | – | – | – | 158.0 | – | – | –
CCC1(C)Cc2c(sc3nc(SC)[nH]c(=S)c23)CO1 (configuration not stated) | – | – | · | – | · | · | ·
COc1ccc(NC(=O)CSc2nc3nc(-c4cccs4)cc(C(F)(F)F)c3c(=O)[nH]2)c(OC)c1 | – | – | – | – | · | · | ·
CCCCCCCCNC(=O)c1ccc(C)cc1 | – | – | – | – | · | · | ·
C/C(=N/NC(=O)Cc1c(C)[nH][nH]c1=O)c1ccc(O)cc1 | 145 | – | – | – | – | – | –
COc1ccc(NC(=O)COC(=O)CNC(=O)c2cc(OC)c(OC)c(OC)c2)cc1 | 145.0 | – | – | – | – | – | –
O=C1CCCC(O)=C1N=Nc1ccc2c(c1)OCO2 | 146 | – | – | – | – | – | –
CCOc1ccc(-c2cnc(NCc3cccc4ccccc34)n2CCOC)cc1 | – | – | – | 192 | – | – | –
CCOC(=O)C1CCN(S(=O)(=O)c2ccc3c(c2)CC(C)N3C(=O)C2CC2)CC1 (configuration not stated) | – | – | – | – | · | · | ·
CCN(CC)CCN(Cc1cc2cc3c(cc2[nH]c1=O)OCO3)C(=S)NCCCN(C)C | – | – | – | – | · | · | ·
COc1cc(OC)c2c(-c3ccccc3)cc(=O)oc2c1C(CCN1CCCC1)c1ccc2c(c1)OCO2 (configuration not stated) | 128 | – | – | 175 | – | – | –
CCN(CC(=O)N1CCOCC1)S(=O)(=O)c1cc(Cl)ccc1Cl | – | – | – | – | · | · | ·
CCOC(=O)c1c(N)sc2c1CCCC2 | 52.0[inhibitor] | – | · | – | – | – | –
COc1cc2c(cc1OC)CN(C(=O)CN1CCN(S(=O)(=O)c3ccc(C)c(C)c3)CC1)CC2 | – | – | – | – | · | · | ·
COc1ccc(-c2csc(N(CCCN(C)C)C(=O)c3ccc(Br)cc3)n2)cc1 | – | – | – | 142 | – | – | –
